Experimental data taken from ChEMBL document CHEMBL2150943, “SAR and LC/MS studies of β-lactamic inhibitors of human fatty acid amide hydrolase (hFAAH): evidence of a nonhydrolytic process” (J Med Chem, 2011).
Values joined by “and” are separate entries in the source; they are usually repeats but may differ in a detail not shown here. Equal entries are not always repeated. Active and inactive are the calls of the source. The calls are words filed in the database; no cut-off is given here.

Tests used:
[1] = target: T1, Fatty-acid amide hydrolase 1 (Mus musculus) (UniProt O08914); experiment: Activity of mouse liver homogenate FAAH assessed as compound hydrolysis at 10^-5 M after 90 mins by HPLC/MS analysis in presence of URB-597; type: tissue-based
T1 sequence (whole entry): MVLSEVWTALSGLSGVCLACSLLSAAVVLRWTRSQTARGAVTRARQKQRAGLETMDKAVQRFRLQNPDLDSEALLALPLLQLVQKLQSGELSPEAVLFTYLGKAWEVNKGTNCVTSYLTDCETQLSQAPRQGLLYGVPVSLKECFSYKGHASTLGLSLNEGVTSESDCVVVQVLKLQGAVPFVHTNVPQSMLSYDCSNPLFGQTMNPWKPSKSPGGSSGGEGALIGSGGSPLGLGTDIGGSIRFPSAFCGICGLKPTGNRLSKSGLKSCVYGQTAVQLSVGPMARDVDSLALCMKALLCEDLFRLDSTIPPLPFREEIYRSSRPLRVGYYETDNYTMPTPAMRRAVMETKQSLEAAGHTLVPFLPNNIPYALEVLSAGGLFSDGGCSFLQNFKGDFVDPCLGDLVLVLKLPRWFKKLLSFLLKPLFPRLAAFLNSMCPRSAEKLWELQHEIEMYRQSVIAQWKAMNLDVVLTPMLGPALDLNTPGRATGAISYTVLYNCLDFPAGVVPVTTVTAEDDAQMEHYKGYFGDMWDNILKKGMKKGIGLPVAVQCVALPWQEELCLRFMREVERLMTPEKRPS
In short: (§1)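 Mouse liver homogenate (800g supernatant from Tris pH 7.4; 22.5 μg/tube) incubated with compound in TE buffer (10 mM Tris-HCl, 1 mM EDTA, 0.1% BSA, pH 7.4), 37 °C, 90 min, with or without preincubation with FAAH inhibitor (5.10^-5 M). Parent and ring-opened product measured by HPLC/MS as AUC ratio to internal standard, normalized to heat-inactivated homogenate. Three independent experiments in duplicate.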

[2] = target: T2, Fatty-acid amide hydrolase 1 (Homo sapiens) (UniProt O00519); experiment: Activity of human recombinant FAAH assessed as compound hydrolysis at 10^-5 M after 90 mins by HPLC/MS analysis
T2 sequence (whole entry): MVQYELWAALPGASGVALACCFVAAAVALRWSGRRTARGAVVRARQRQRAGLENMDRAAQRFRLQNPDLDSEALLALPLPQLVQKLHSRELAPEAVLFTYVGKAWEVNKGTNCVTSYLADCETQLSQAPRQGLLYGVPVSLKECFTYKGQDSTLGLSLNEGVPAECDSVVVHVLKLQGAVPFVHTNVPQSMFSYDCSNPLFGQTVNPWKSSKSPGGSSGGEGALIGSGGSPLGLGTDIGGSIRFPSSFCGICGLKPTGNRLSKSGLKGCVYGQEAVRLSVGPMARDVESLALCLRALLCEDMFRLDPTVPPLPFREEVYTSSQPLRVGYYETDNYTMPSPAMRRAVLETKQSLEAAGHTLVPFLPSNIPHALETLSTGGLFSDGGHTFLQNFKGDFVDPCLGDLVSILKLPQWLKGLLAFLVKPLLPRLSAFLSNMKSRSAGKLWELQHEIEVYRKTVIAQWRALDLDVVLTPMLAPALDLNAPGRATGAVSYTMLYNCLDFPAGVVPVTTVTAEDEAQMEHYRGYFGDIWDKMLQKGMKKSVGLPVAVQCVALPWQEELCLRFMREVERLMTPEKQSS
In short: (§2)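 Recombinant human FAAH (90 μg/tube), made in-house, incubated with compound in TE buffer (10 mM Tris-HCl, 1 mM EDTA, 0.1% w/v BSA, pH 7.4) at 37 °C for 90 min, with or without preincubation with FAAH inhibitor at 5.10^-5 M. Proteins precipitated by centrifugation and supernatant concentrated. Parent [M+H]+ quantified by HPLC/MS as AUC ratio to internal standard, normalized to boiled-enzyme blank. Three independent experiments in duplicate.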

[3] = target: T3, Fatty-acid amide hydrolase 1 (Homo sapiens, UniProt O00519); experiment: Irreversible inhibition of human recombinant FAAH assessed as hydrolysis of [3H]-AEA after 10 mins by liquid scintillation counting
T3 sequence (O00519 whole entry): T2 sequence (whole entry)

[4] = target: T2, Fatty-acid amide hydrolase 1 (Homo sapiens); experiment: Activity of human recombinant FAAH assessed as compound hydrolysis at 10^-5 M after 90 mins by HPLC/MS analysis in presence of PF-750; in short: as §2
[5] = Metabolic stability of the compound in mouse liver homogenate assessed as compound hydrolysis at 10^-5 M after 90 mins by HPLC/MS analysis; type: ADME, tissue-based; conditions: read-out: Drug metabolism
In short: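 Mouse liver homogenised in Tris buffer pH 7.4 and spun at 800g for 15 min; supernatant used (22.5 μg/tube). Compound incubated in TE buffer (10 mM Tris-HCl, 1 mM EDTA, 0.1% BSA, pH 7.4) for 90 min at 37 °C. Proteins removed and supernatant concentrated. HPLC/MS followed the parent [M+H]+ AUC against an internal standard, normalised to boiled homogenate. Mean ± SEM, 3 experiments in duplicate.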

[6] = target: T1, Fatty-acid amide hydrolase 1 (Mus musculus); experiment: Activity of mouse liver homogenate FAAH assessed as compound hydrolysis at 10^-5 M after 90 mins by HPLC/MS analysis in presence of PF-750; type: tissue-based; in short: as §1
[7] = target: T2, Fatty-acid amide hydrolase 1 (Homo sapiens); experiment: Activity of human recombinant FAAH assessed as compound hydrolysis at 10^-5 M after 90 mins by HPLC/MS analysis in presence of URB-597; in short: as §2
[8] = target: T1, Fatty-acid amide hydrolase 1 (Mus musculus); experiment: Activity of mouse liver homogenate FAAH assessed as compound hydrolysis at 10^-5 M after 90 mins by HPLC/MS analysis; type: tissue-based; in short: as §1
[9] = target: T3, Fatty-acid amide hydrolase 1; experiment: Reversible inhibition of human recombinant FAAH assessed as hydrolysis of [3H]-AEA after 10 mins by liquid scintillation counting
In short: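 In-house recombinant human FAAH (6 μg) in 10 mM Tris-HCl, 1 mM EDTA, 0.1% (w/v) BSA, pH 7.4. Compound in DMSO, or DMSO alone, with [3H]-AEA (2 μM final, 50,000 dpm) for 10 min at 37 °C. Stopped on ice with chloroform/methanol (1:1). Aqueous phase counted for [3H]-ethanolamine; buffer-only blank subtracted. IC50 from three independent experiments in duplicate.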

IC50 ([9]; read-out: IC50) [µM]	IC50 ([9]; read-out: pIC50 (converted)) [µM]	SMILES	Activity [1]	Activity [2]	Activity [4]	metabolised at 1.5 h, 10 µM [5] [%]	Activity [6]	Activity [7]	also measured
		C=CCCC(=O)N1C[C@@H]([C@@H](C)OCCCCc2ccccc2)C1=O	inactive	inactive	inactive	> 80	Active	inactive	IC50 [3]: 8 nM and 8.13 nM
		CCCCC/C=C\C/C=C\C/C=C\C/C=C\CCCC(=O)NCCO	inactive	Active	inactive		inactive	inactive	Activity [8]: Active
		C=CCCC(=O)N1C[C@@H]([C@@H](C)OC(=O)CCCc2ccccc2)C1=O				> 80			pIC50 [9]: 8.27
82.8	83.2	C=CCCCN1C[C@@H]([C@@H](C)OC(=O)CCCc2ccccc2)C1=O							
2.9	2.88	C=CCCC(=O)N1CC([C@@H](C)OCCCCc2ccccc2)C1							
